Source: ChEMBL document CHEMBL5154764, “Development of small molecules that work cooperatively with ciprofloxacin to clear salmonella biofilms in a chronic gallbladder carriage model” (Eur J Med Chem, 2022)
pEC50, pIC50: −log10 of the molar value. Active and inactive are the calls of the source. No cut-off for these calls is given here.

Legend:
Salmonella typhimurium [1] = test: Antibiofilm activity against Salmonella typhimurium ATCC 14028 assessed as biofilm dispersal effect incubated for 24 hrs by crystal violet staining based spectrophotometry; format: functional, organism-based, Salmonella enterica subsp. enterica serovar Typhimurium; conditions: Salmonella enterica, ATCC 14028, 24 h
Method in brief: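 Biofilms grown 24 h at 30 °C with nutation in TSB diluted 1:20, from 1:100-diluted LB overnight cultures set to OD600 0.8. Crystal violet staining, acetic acid solubilization, 570 nm read-out. EC50 from variable-slope fit of % biofilm remaining vs log concentration. Mean ± SD of three biological replicates.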

Salmonella typhimurium [2] = test: Antibiofilm activity against Salmonella typhimurium ATCC 14028 assessed as inhibition of biofilm formation incubated for 24 hrs by crystal violet staining based spectrophotometry; format: functional, organism-based, Salmonella enterica subsp. enterica serovar Typhimurium; conditions: Salmonella enterica, ATCC 14028, 24 h
Method in brief: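 LB overnight cultures (37 °C) set to OD600 0.8, diluted 1:100 into TSB diluted 1:20 in water. Compound at 0.2–100 μM or DMSO added at inoculation. Grown 24 h at 30 °C with nutation, washed, heat-fixed (60 °C, 1 h), stained with crystal violet, dye solubilized in acetic acid, read at 570 nm. IC50 from variable-slope fit of % biofilm vs log concentration. Mean ± SD of three biological replicates.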

Salmonella typhimurium [3] = test: Antibacterial activity against Salmonella typhimurium ATCC 14028 assessed as bacterial growth inhibition at >=100 uM; format: functional, organism-based; conditions: Salmonella enterica subsp. enterica serovar Typhimurium
Salmonella typhimurium [4] = test: Antibacterial activity against Salmonella typhimurium ATCC 14028 assessed as bacterial growth inhibition at >= 50 uM; format: functional, organism-based; conditions: Salmonella enterica subsp. enterica serovar Typhimurium
Salmonella typhimurium [5] = test: (§1) Antibacterial activity against Salmonella typhimurium ATCC 14028 infected in 129X1/SvJ NRAMP +/+ mouse gallstone model assessed as log reduction in bacterial burden in gallblader at 5 mg/kg/day, ip administered for 5 to 15 consecutive days of post infection and measured on day 15 in presence of 1 mg/kg/day ciprofloxacin; format: functional, Salmonella enterica subsp. enterica serovar Typhimurium; conditions: time 10 day
Method in brief: (§2)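 129X1/SvJ NRAMP+/+ mice given a lithogenic diet (chow plus 1% cholesterol, 0.5% cholic acid) for 8 weeks. Infected i.p. with ~10^3 CFU in 200 μL PBS. Treated daily i.p. on days 5–15 post-infection; vehicle 5% DMSO in PBS. Day 15: gallbladder, liver and spleen homogenized in 1 mL PBS, serially diluted and plated on LB agar (37 °C, 16 h) for CFU counts. One-way ANOVA with Tukey correction.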

Salmonella typhimurium [6] = test: Antibacterial activity against Salmonella typhimurium ATCC 14028 assessed as bacterial growth inhibition at >=12.5 uM; format: functional, organism-based; conditions: Salmonella enterica subsp. enterica serovar Typhimurium
Salmonella typhimurium [7] = test: as §1, with “at 10” for “at 5”, “administered from” for “administered for”, “days” for “days of post infection”; format: functional, Salmonella enterica subsp. enterica serovar Typhimurium; conditions: time 10 day
Salmonella typhimurium [8] = test: Antibacterial activity against Salmonella typhimurium ATCC 14028 infected in 129X1/SvJ NRAMP +/+ mouse gallstone model assessed as reduction in bacterial burden in spleen at 2 mg/kg/day, ip administered from 5 to 15 consecutive days and measured on day 15; format: functional, organism-based; conditions: Salmonella enterica subsp. enterica serovar Typhimurium, time 10.0 day; method in brief: as §2
Salmonella typhimurium [9] = test: Antibacterial activity against Salmonella typhimurium ATCC 14028 infected in 129X1/SvJ NRAMP +/+ mouse gallstone model assessed as reduction in bacterial burden in liver at 2 mg/kg/day, ip administered from 5 to 15 consecutive days and measured on day 15; format: functional, organism-based; conditions: Salmonella enterica subsp. enterica serovar Typhimurium, time 10.0 day; method in brief: as §2
Salmonella typhimurium [10] = test: Antibacterial activity against Salmonella typhimurium ATCC 14028 infected in 129X1/SvJ NRAMP +/+ mouse gallstone model assessed as log reduction in bacterial burden in gallblader at 4 mg/kg/day, ip administered from 5 to 15 consecutive days and measured on day 15; format: functional, Salmonella enterica subsp. enterica serovar Typhimurium; conditions: time 10 day; method in brief: as §2
Salmonella typhimurium [11] = test: as §1, with “as” for “as log”, “of 4” for “of 1”; format: functional, organism-based; conditions: Salmonella enterica subsp. enterica serovar Typhimurium, time 10.0 day; method in brief: as §2
Salmonella typhimurium [12] = test: as §1, with “as” for “as log”, “in spleen” for “in gallblader”, “of 4” for “of 1”; format: functional, organism-based; conditions: Salmonella enterica subsp. enterica serovar Typhimurium, time 10.0 day; method in brief: as §2
Salmonella typhimurium [13] = test: as §1, with “as” for “as log”, “in liver” for “in gallblader”, “of 4” for “of 1”; format: functional, organism-based; conditions: Salmonella enterica subsp. enterica serovar Typhimurium, time 10.0 day; method in brief: as §2

Compound	pEC50 (Salmonella typhimurium [1])	pIC50 (Salmonella typhimurium [2])	also measured
CN(Cc1ccsc1)CC1CCNCC1	3.35	3.86	–
CN(Cc1ccsc1)CC1CCN(CCc2cccc(Br)c2)CC1	4.08	5.44	growth inhibition (GI) (Salmonella typhimurium [3]): Active
CN(Cc1ccsc1)CC1CCN(CCc2ccc(I)cc2)CC1	4.05	5.59	growth inhibition (GI) (Salmonella typhimurium [4]): Active
CN(Cc1ccsc1)CC1CCN(CCc2ccccc2Cl)CC1	3.63	5.22	–
CN(Cc1ccsc1)CC1CCN(Cc2cc(F)cc(F)c2)CC1	< 1.92	4.85	–
CN(Cc1ccsc1)CC1CCN(Cc2ccccc2)CC1	< 1.92	4.57	–
CN(Cc1ccsc1)CC1CCN(Cc2ccc(F)cc2)CC1	3.35	4.89	–
CN(Cc1ccsc1)CC1CCN(CCc2cccc3ccccc23)CC1	4.55	5.60	growth inhibition (GI) (Salmonella typhimurium [4]): Active
CN(Cc1ccsc1)CC1CCN(CCc2ccc(-c3ccccc3)cc2)CC1	–	–	log(activity) (Salmonella typhimurium [5]): 3.5; growth inhibition (GI) (Salmonella typhimurium [6]): Active
CN(Cc1ccsc1)CC1CCN(Cc2ccccc2C(F)(F)F)CC1	3.85	4.68	growth inhibition (GI) (Salmonella typhimurium [3]): Active
CN(Cc1ccsc1)CC1CCN(CCc2cccc(Cl)c2)CC1	3.87	5.70	growth inhibition (GI) (Salmonella typhimurium [3]): Active
CN(Cc1ccsc1)CC1CCN(CCCc2ccccc2)CC1	< 1.92	4.11	–
CN(Cc1ccsc1)CC1CCN(Cc2cccc(Br)c2)CC1	3.85	5.19	–
CN(Cc1ccsc1)CC1CCN(CCc2ccccc2Br)CC1	3.51	5.14	–
CN(Cc1ccsc1)CC1CCN(CCCc2ccccc2Cl)CC1	4.23	5.27	–
CN(Cc1ccsc1)CC1CCN(Cc2ccc(Br)c(Br)c2)CC1	4.49	4.92	–
CN(Cc1ccsc1)CC1CCN(Cc2ccc(Cl)c(Cl)c2)CC1	4.26	5.41	–
CN(Cc1ccsc1)CC1CCN(CCc2ccc(Cl)cc2Cl)CC1	4.66	5.60	–
CN(Cc1ccsc1)CC1CCN(CCc2cc(Br)cc(Br)c2)CC1	4.38	5.47	growth inhibition (GI) (Salmonella typhimurium [3]): Active

Compound	pEC50 (Salmonella typhimurium [1])	pIC50 (Salmonella typhimurium [2])	also measured
CN(Cc1ccsc1)CC1CCN(Cc2cccc(F)c2)CC1	2.98	5.06	–
CN(Cc1ccsc1)CC1CCN(Cc2cccc(F)c2F)CC1	3.06	3.84	growth inhibition (GI) (Salmonella typhimurium [3]): Active
CN(Cc1ccsc1)CC1CCN(CCc2cccc(Cl)c2Cl)CC1	–	–	log(activity) (Salmonella typhimurium [5]): 1.5
CN(Cc1ccsc1)CC1CCN(CCc2ccccc2C(F)(F)F)CC1	4.22	4.90	–
CN(Cc1ccsc1)CC1CCN(CCc2ccccc2)CC1	< 1.92	4.67	–
CN(Cc1ccsc1)CC1CCN(CCc2ccccc2F)CC1	3.08	5.24	log(activity) (Salmonella typhimurium [7]): 3; log(activity) (Salmonella typhimurium [5]): 2
CN(Cc1ccsc1)CC1CCN(CCc2ccc(Cl)c(Cl)c2)CC1	4.35	5.85	growth inhibition (GI) (Salmonella typhimurium [4]): Active
CN(Cc1ccsc1)CC1CCN(CCc2cccc(-c3ccccc3)c2)CC1	4.51	5.74	growth inhibition (GI) (Salmonella typhimurium [6]): Active
CN(Cc1ccsc1)CC1CCN(Cc2ccccc2Br)CC1	4.10	5.31	–
CN(Cc1ccsc1)CC1CCN(CCc2cc(F)cc(F)c2)CC1	< 1.92	< 3.70	growth inhibition (GI) (Salmonella typhimurium [4]): Active
CN(Cc1ccsc1)CC1CCN(Cc2ccc(I)cc2)CC1	4.11	5.24	–
CN(Cc1ccsc1)CC1CCN(CCc2ccc(F)c(F)c2)CC1	4.06	5.52	–
O=C(O)c1cn(C2CC2)c2cc(N3CCNCC3)c(F)cc2c1=O [CIPROFLOXACIN]	–	–	Activity (Salmonella typhimurium [8]): Active; Activity (Salmonella typhimurium [9]): Active; log(activity) (Salmonella typhimurium [10]): 3
CN(Cc1ccsc1)CC1CCN(CCc2cc(Cl)cc(Cl)c2)CC1	4.35	5.80	growth inhibition (GI) (Salmonella typhimurium [4]): Active
CN(Cc1ccsc1)CC1CCN(Cc2cccc(I)c2)CC1	4.04	5.00	–
CN(Cc1ccsc1)CC1CCN(CCc2ccc(Br)cc2)CC1	4.24	5.52	–
CN(Cc1ccsc1)CC1CCN(CCc2ccc(Cl)cc2)CC1	4.16	5.52	–
CN(Cc1ccsc1)CC1CCN(Cc2ccc(Cl)cc2)CC1	3.03	5.23	–
CN(Cc1ccsc1)CC1CCN(Cc2ccc(F)c(F)c2)CC1	2.42	5.14	–

Compound	pEC50 (Salmonella typhimurium [1])	pIC50 (Salmonella typhimurium [2])	also measured
CN(Cc1ccsc1)CC1CCN(CCc2ccccc2I)CC1	4.22	5.37	growth inhibition (GI) (Salmonella typhimurium [4]): Active
Cc1ccccc1CN1CCC(CN(C)Cc2ccsc2)CC1	3.61	5.20	–
CN(Cc1ccsc1)CC1CCN(Cc2ccc(Br)cc2)CC1	3.90	5.07	–
CN(Cc1ccsc1)CC1CCN(Cc2cc(Cl)ccc2Cl)CC1	3.71	4.80	–
CN(Cc1ccsc1)CC1CCN(CCc2ccc(F)cc2)CC1	3.63	4.77	–
CN(Cc1ccsc1)CC1CCN(Cc2ccccc2F)CC1	3.90	5.06	–
CN(Cc1ccsc1)CC1CCN(CCc2c(F)cccc2F)CC1	3.86	5.20	–
CN(Cc1ccsc1)CC1CCN(Cc2cccc(Cl)c2)CC1	3.52	5.28	–
CN(Cc1ccsc1)CC1CCN(CCCc2ccccc2F)CC1	3.66	4.94	–
CN(Cc1ccsc1)CC1CCN(CCc2cccc(F)c2)CC1	3.41	5.16	–
CN(Cc1ccsc1)CC1CCN(Cc2ccccc2Cl)CC1	2.74	5.57	–
CN(Cc1ccsc1)CC1CCN(Cc2ccccc2I)CC1	4.10	5.27	–
CN(Cc1ccsc1)CC1CCN(Cc2c(F)cccc2F)CC1	< 1.92	< 3.70	growth inhibition (GI) (Salmonella typhimurium [3]): Active
CC(C)c1ccc(CCN2CCC(CN(C)Cc3ccsc3)CC2)cc1	3.91	5.64	growth inhibition (GI) (Salmonella typhimurium [6]): Active
CN(Cc1ccsc1)CC1CCN(Cc2cccc(Cl)c2Cl)CC1	4.15	5.57	–
CN(Cc1ccsc1)CC1CCN(CCc2cccc(I)c2)CC1	4.36	5.40	–
CNCC1CCN(CCc2ccccc2F)CC1	–	–	growth inhibition (GI) (Salmonella typhimurium [3]): Active
COc1ccccc1CCN1CCC(CN(C)Cc2ccsc2)CC1	1.93	4.77	–
CN(Cc1ccsc1)CC1CCN(CCc2ccc(Br)c(Br)c2)CC1	–	–	Activity (Salmonella typhimurium [11]): Active; log(activity) (Salmonella typhimurium [5]): 4.5; Activity (Salmonella typhimurium [12]): Active; Activity (Salmonella typhimurium [13]): Active; growth inhibition (GI) (Salmonella typhimurium [6]): Active
